Measurements as given in PMC11931292 (Drug Design, Development and Therapy, 2025).

Legend:
[1] = In vitro drug release; type: physicochemical; conditions: within 9 hours
[2] = test system: BCG within RAW264.7; experiment: Intracellular inhibition, CFU assay in infected RAW264.7 cells; type: cell-based; conditions: 0.047 μg/mL drug, 72 hours, BCG MOI 1
Outline: (§1)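 RAW264.7 macrophages were seeded at 1×10⁶ cells/well in 12-well plates and infected at MOI 1, for 24 h with BCG or 4 h with H37Rv. Cells were exposed to 0.047 μg/mL free drug or nanoparticles with equivalent drug for 72 h, washed three times with PBS, and lysed 10 min in PBS with 0.03% SDS. Lysates were serially diluted in 7H9, plated on 7H11, and CFU counted after 21 days at 37°C (three replicates).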

[3] = test system: H37Rv within RAW264.7; experiment: as above; type: cell-based, Mycobacterium tuberculosis; conditions: 0.047 μg/mL drug, 72 hours, H37Rv MOI 1
Outline: as §1

[4] = Pharmacokinetics study, single intravenous injection; type: in vivo, Sprague-Dawley (SD) rats; conditions: SD rats, single i.v. 10 mg/kg
Outline: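 Male SD rats (180–220 g) were randomised to free drug or one of two nanoparticle formulations and anaesthetised with i.p. 2% sodium pentobarbital (3mg/100g). Each got a single i.v. dose of 10 mg/kg drug-equivalent. Blood was drawn by orbital bleeding at set times. Plasma was deproteinised with acetonitrile and centrifuged, and the supernatant was assayed by HPLC (C18, 30°C, 335 nm). Cmax, Tmax, t1/2, MRT and AUC0–∞ were derived.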

[5] = Organ toxicity: H&E histology and serum biochemistry; type: in vivo, SD rats; conditions: fourth day after injection
Outline: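 On day 4 after injection, animals were euthanised. Heart, kidneys, liver, lungs and spleen were excised, rinsed in saline to remove blood, fixed in 4% paraformaldehyde for 72 h, and stained with hematoxylin and eosin.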

For CO[C@H]1/C=C/O[C@@]2(C)Oc3c(C)c(O)c4c(O)c(c(/C=N/N5CCN(C6CCCC6)CC5)c(O)c4c3C2=O)NC(=O)/C(C)=C\C=C\[C@H](C)[C@H](O)[C@@H](C)[C@@H](O)[C@@H](C)[C@H](OC(C)=O)[C@@H]1C [RPT, Rifapentine], the “Cumulative release (initial burst release)” value [1] was “approximately 90.73%”, the “Intracellular antibacterial activity (CFU)” value [2] was “exhibited inhibitory effects” and the “Intracellular antibacterial activity (CFU)” value [3] was “exhibited inhibitory effects”. The “Time the drug persisted in the system” value [4] was 2 days and the “H&E histology of heart, spleen, liver, lungs and kidneys” value [5] was “no discernible abnormalities”.
